# Results as given in ChEMBL document CHEMBL1138489, “Chalcones: a valid scaffold for monoamine oxidases inhibitors” (J Med Chem, 2009).
# What was measured:
# [1] = target: T1, Amine oxidase [flavin-containing] A (Homo sapiens, UniProt P21397); assay: Inhibition of human recombinant MAO-A assessed as hydrogen peroxide production at 20 uM
# T1 sequence (P21397 whole entry): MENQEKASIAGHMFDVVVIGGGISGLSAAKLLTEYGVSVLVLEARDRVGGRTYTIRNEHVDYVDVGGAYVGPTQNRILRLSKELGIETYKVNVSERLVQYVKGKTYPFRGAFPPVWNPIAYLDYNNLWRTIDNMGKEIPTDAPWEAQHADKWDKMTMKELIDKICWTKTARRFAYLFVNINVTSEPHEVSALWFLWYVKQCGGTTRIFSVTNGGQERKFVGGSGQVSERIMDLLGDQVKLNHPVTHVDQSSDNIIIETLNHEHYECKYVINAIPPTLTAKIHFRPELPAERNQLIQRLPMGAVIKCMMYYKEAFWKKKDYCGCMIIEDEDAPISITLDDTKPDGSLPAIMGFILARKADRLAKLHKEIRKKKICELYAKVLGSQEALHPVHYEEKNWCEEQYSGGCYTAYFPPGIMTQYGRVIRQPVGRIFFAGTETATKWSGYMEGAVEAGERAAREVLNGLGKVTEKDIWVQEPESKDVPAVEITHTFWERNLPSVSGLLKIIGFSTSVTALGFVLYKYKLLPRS
# Outline: (§1)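 Recombinant hMAO-A or hMAO-B microsomes came from baculovirus-infected BTI-TN-5B1-4 insect cells. Enzyme was set to 165 pmol p-tyramine/min (A 1.1 µg, B 7.5 µg protein). It was preincubated with compound in 0.05 M sodium phosphate, pH 7.4, for 15 min at 37 °C. Final 200 µM Amplex Red, 1 U/mL HRP and 1 mM p-tyramine started the reaction. H2O2 was read as resorufin fluorescence (ex 545/em 590 nm) over 15 min at 37 °C against vehicle controls.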
# [2] = target: T2, Amine oxidase [flavin-containing] B (Homo sapiens, UniProt P27338); assay: Inhibition of human recombinant MAO-B assessed as hydrogen peroxide production at 20 uM
# T2 sequence (P27338 whole entry): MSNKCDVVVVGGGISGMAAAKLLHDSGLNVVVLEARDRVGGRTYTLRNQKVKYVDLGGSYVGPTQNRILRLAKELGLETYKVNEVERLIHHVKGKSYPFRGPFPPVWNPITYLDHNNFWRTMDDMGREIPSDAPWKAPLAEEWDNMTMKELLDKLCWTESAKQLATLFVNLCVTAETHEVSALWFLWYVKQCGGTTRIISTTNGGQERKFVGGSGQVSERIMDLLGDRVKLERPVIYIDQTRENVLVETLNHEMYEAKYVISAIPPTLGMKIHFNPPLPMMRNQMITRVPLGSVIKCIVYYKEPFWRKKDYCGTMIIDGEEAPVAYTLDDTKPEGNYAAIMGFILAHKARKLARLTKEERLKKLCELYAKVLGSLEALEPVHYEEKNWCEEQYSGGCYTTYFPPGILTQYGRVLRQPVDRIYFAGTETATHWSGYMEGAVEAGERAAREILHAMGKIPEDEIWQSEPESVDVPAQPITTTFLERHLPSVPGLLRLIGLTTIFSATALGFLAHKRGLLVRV
# [3] = target: T1, Amine oxidase [flavin-containing] A; assay: Inhibition of human recombinant MAO-A assessed as hydrogen peroxide production at 50 uM; outline: as §1
# [4] = target: T2, Amine oxidase [flavin-containing] B
# Homo sapiens = species: Homo sapiens; assay: Selectivity index, ratio of inhibition of human recombinant MAO-A at 20 uM or 50 uM to IC50 for human recombinant MAO-B
# [5] = target: T2, Amine oxidase [flavin-containing] B; assay: Inhibition of human MAO-B at 20 uM before washing
# [6] = target: T2, Amine oxidase [flavin-containing] B; assay: Inhibition of human MAO-B at 20 uM after repeated washing
# [7] = target: T2, Amine oxidase [flavin-containing] B; assay: Inhibition of human MAO-B at 5 uM before washing
# [8] = target: T2, Amine oxidase [flavin-containing] B; assay: Inhibition of human MAO-B at 5 uM after repeated washing
# [9] = target: T1, Amine oxidase [flavin-containing] A; assay: Inhibition of human recombinant MAO-A assessed as hydrogen peroxide production
# [10] = target: T1, Amine oxidase [flavin-containing] A; assay: Inhibition of human recombinant MAO-A assessed as hydrogen peroxide production at 1 mM
# [11] = target: T2, Amine oxidase [flavin-containing] B; assay: Inhibition of human recombinant MAO-B assessed as hydrogen peroxide production at 1 mM
# Outline: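 Microsomal recombinant hMAO-B (baculovirus-infected BTI-TN-5B1-4 insect cells; 7.5 µg protein) preincubated with drug in 0.05 M sodium phosphate, pH 7.4, 15 min, 37 °C. Started with (final) 200 µM Amplex Red, 1 U/mL horseradish peroxidase, 1 mM p-tyramine. H2O2 read as resorufin fluorescence (ex 545/em 590 nm) over 15 min at 37 °C. Vehicle controls; five experiments.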
compound,measurement,setting,value
CC(C)=CCOc1ccc(C(=O)/C=C/c2ccc(OCc3ccccc3)cc2)c(O)c1,IC50,[1],Not Active
same,IC50,[2],Not Active
O=C(/C=C/c1ccc(Cl)cc1)c1ccccc1O,IC50,[3],Not Active
same,IC50,[4],160 nM
same,Ratio IC50,Homo sapiens,> 312
CS(=O)(=O)c1ccc(C(=O)/C=C/c2ccc(Cl)cc2)cc1,IC50,[1],Not Active
same,IC50,[4],470 nM
same,Ratio IC50,Homo sapiens,> 43
CC(C)=CCOc1ccc(C(=O)/C=C/c2ccccc2)c(O)c1 [CORDOIN],inhibition (INH),[5],54.32%
same,IC50,[1],Not Active
same,IC50,[4],18800 nM
same,inhibition (INH),[6],58.51%
same,Ratio IC50,Homo sapiens,> 1.1
COc1ccc(C(=O)/C=C/c2ccc(Cl)cc2)c(O)c1,inhibition (INH),[7],59.13%
same,inhibition (INH),[8],60.26%
O=C(/C=C/c1ccc(Cl)cc1)c1ccc(O)cc1O,inhibition (INH),[7],55.12%
same,inhibition (INH),[8],61.38%
same,IC50,[4],5.1 nM
same,IC50,[9],4950 nM
same,Ratio IC50,Homo sapiens,971
same,IC50,[10],Not Active
COc1ccc(/C=C/C(=O)c2ccc(OCC=C(C)C)cc2O)cc1,IC50,[1],Not Active
same,IC50,[2],Not Active
C#CCN(C)CCCOc1ccc(Cl)cc1Cl [CLORGILINE],IC50,[10],Not Active
COc1ccc(C(=O)/C=C/c2ccc(OCc3ccccc3)cc2)cc1,IC50,[1],Not Active
same,IC50,[4],450 nM
same,Ratio IC50,Homo sapiens,> 44
O=C(/C=C/c1ccc(Cl)cc1)c1ccc(F)cc1O,IC50,[4],71 nM
same,Ratio IC50,Homo sapiens,> 704
O=C(/C=C/c1ccc(OCc2ccccc2)cc1)c1ccc(F)cc1,IC50,[1],Not Active
same,IC50,[4],500 nM
same,Ratio IC50,Homo sapiens,> 40
C#CCN(C)[C@H](C)Cc1ccccc1 [SELEGILINE],IC50,[10],Not Active
CC(C)=CCOc1ccc(C(=O)/C=C/c2ccc(Cl)cc2)c(O)c1,IC50,[1],Not Active
same,IC50,[4],1250 nM
same,Ratio IC50,Homo sapiens,> 16
COc1ccc(C(=O)/C=C/c2ccc(Cl)cc2)cc1,IC50,[1],Not Active
same,IC50,[4],54 nM
same,Ratio IC50,Homo sapiens,> 370
O=C(/C=C/c1ccc(Cl)cc1)c1ccc(O)cc1,IC50,[3],Not Active
same,IC50,[4],31 nM
same,Ratio IC50,Homo sapiens,> 1610
O=C(NCCN1CCOCC1)c1ccc(Cl)cc1 [MOCLOBEMIDE],IC50,[11],Not Active
O=C(/C=C/c1ccccc1)c1ccccc1 [CHALCONE],IC50,[1],Not Active
same,IC50,[4],1410 nM
same,Ratio IC50,Homo sapiens,> 14
O=C(/C=C/c1ccc(Cl)cc1)c1ccc(OCc2ccccc2)cc1,IC50,[1],Not Active
CC(C)=CCOc1ccc(C(=O)/C=C/c2ccc(C)cc2)c(O)c1,IC50,[1],Not Active
same,IC50,[4],1030 nM
same,Ratio IC50,Homo sapiens,> 19
